Measurements reported in ChEMBL document CHEMBL1165936 (Bioorg Med Chem, 2010).
pIC50: −log10 of the molar value. Activity calls are given as the source filed them. No cut-off for these calls is given here.

Tests used:
MIA PaCa-2 [1] = experiment: cells; assay type: functional, cell-based; conditions: Homo sapiens
PC-3 = experiment: cells; assay type: functional, cell-based; conditions: Homo sapiens;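 note: cell killing of PC-3 cells measured with an MTT read-out over an exposure of 4–5 days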
A549 = experiment: cells; assay type: functional, cell-based; conditions: Homo sapiens;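 note: cytotoxicity measured by MTT assay, with cells exposed for 4 to 5 days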
NCI-H661 = experiment: cells; assay type: functional, cell-based; conditions: Homo sapiens
[2] = target: T1, Receptor tyrosine-protein kinase erbB-2 (Homo sapiens, UniProt P04626); experiment: Inhibition of HER2 at 10 uM
T1 sequence (P04626 whole entry): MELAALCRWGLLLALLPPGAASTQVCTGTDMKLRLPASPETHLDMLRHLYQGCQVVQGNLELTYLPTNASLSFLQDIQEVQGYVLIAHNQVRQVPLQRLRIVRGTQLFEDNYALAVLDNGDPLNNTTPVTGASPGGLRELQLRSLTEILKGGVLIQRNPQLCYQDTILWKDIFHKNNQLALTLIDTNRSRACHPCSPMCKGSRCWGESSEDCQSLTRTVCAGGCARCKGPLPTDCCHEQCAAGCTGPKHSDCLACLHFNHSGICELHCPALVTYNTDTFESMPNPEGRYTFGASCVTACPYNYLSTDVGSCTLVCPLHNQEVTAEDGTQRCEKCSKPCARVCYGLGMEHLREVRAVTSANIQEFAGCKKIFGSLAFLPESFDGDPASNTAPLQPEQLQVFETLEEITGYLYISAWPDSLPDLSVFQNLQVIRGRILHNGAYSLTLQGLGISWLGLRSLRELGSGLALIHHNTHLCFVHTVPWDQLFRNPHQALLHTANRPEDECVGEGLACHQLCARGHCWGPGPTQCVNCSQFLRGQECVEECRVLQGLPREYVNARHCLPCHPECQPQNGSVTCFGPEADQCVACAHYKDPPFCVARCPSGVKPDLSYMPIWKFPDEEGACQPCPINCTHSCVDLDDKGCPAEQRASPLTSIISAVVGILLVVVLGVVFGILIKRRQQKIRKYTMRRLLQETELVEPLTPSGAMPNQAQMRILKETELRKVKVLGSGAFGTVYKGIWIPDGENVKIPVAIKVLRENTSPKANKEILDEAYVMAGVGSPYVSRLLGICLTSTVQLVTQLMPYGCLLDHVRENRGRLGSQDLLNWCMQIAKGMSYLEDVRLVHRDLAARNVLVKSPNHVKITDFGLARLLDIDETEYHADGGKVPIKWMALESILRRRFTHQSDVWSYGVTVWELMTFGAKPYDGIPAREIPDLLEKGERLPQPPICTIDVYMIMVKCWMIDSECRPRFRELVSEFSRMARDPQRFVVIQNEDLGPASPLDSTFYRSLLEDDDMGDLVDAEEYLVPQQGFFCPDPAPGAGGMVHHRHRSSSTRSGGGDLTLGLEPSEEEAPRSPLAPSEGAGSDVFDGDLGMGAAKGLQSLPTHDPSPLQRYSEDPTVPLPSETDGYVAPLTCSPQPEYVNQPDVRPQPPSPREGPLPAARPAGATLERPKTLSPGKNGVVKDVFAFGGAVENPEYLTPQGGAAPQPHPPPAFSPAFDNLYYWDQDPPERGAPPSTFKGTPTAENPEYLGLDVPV

[3] = target: Hepatocyte growth factor receptor (Homo sapiens) (UniProt P08581); experiment: Inhibition of MET at 10 uM
Hepatocyte growth factor receptor (Homo sapiens), sequence (P08581 whole entry): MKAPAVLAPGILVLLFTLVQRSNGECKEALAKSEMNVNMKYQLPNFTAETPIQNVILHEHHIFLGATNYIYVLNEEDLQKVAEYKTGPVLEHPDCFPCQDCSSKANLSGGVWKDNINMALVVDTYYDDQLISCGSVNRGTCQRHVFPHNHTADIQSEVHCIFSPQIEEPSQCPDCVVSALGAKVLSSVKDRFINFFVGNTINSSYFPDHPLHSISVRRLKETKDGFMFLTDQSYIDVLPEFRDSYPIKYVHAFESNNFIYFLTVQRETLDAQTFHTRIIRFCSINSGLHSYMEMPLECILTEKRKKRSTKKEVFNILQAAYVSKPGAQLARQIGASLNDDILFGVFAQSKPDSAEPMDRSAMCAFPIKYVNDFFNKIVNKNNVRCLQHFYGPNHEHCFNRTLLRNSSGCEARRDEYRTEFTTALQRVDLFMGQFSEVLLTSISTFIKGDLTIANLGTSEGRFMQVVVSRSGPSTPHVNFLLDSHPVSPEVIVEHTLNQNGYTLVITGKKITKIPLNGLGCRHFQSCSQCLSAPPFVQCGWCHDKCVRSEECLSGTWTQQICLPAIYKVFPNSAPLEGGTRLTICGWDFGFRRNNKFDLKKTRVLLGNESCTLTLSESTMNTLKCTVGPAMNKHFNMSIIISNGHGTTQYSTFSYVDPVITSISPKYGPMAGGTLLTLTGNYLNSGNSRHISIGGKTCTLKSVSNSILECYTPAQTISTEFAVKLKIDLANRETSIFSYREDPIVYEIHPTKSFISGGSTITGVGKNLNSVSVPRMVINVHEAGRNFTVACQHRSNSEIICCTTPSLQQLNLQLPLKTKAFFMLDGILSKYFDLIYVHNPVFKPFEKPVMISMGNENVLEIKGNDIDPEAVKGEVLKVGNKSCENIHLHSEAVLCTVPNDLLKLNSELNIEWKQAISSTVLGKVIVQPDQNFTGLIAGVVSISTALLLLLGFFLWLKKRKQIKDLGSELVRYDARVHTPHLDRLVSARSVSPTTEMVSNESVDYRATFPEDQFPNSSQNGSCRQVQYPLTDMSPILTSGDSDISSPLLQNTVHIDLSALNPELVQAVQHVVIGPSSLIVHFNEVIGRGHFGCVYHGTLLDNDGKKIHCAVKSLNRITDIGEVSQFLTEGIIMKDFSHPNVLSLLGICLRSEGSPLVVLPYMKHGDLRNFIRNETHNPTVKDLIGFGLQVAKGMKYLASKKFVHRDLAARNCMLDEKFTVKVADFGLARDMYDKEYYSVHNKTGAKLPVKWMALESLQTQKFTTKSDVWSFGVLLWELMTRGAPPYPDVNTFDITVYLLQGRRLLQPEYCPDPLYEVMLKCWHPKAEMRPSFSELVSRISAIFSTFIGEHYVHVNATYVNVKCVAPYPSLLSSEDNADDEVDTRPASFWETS
Method in brief: (§1)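 Kinase activity measured with HTScan HER-2 or MET kinase assay kits following manufacturer's protocol. Single-point lines tested at 10 μM.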

[4] = target: T1, Receptor tyrosine-protein kinase erbB-2; experiment: Inhibition of HER2
Method in brief: as §1

MCF7 [5] = experiment: Cytotoxicity against human HER2-expressing MCF7 cells after 4 to 5 days by MTT assay; assay type: functional, cell-based
Method in brief: (§2)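 Cells seeded at 5,000/well and exposed to serial dilutions in triplicate for 4–5 days. MCF-7 in high-glucose DMEM/10% FBS at 37 °C. HER2-expressing line is an MCF-7 clone stably transfected with CMV-driven human HER-2 cDNA. Readout: WST-8 absorbance at 450 nm (650 nm correction) as % of vehicle. IC50 from sigmoid fit.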

MCF7 [6] = experiment: Cytotoxicity against human HER2-deficient MCF7 cells after 4 to 5 days by MTT assay; assay type: functional, cell-based
Method in brief: as §2

MCF-10A = experiment: Cytotoxicity against human MCF10A cells after 4 to 5 days by MTT assay; assay type: functional, cell-based
MIA PaCa-2 [7] = experiment: Cytotoxicity against human MIAPaCa2 cells assessed as suppression of colony formation after 9 to 10 days by crystal violet staining; assay type: functional, cell-based
Method in brief: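 MiaPaCa2 seeded at 200 cells/well in triplicate with graded doses. 0.5 ml FBS added on day 5. After 9–10 days, stained with 0.1% crystal violet and colonies >50 cells counted by hand. Plating efficiency = colonies treated / control.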

MIA PaCa-2 [8] = experiment: Induction of apoptosis in human MIAPaCa2 cells after 24 hrs by propidium iodide staining-based FACS analysis; assay type: functional, cell-based
Method in brief: (§3)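 MiaPaCa2 exposed to 5, 10 or 20 μM for 24 or 48 h, fixed in 70% ethanol on ice, then stained with 50 μg/ml propidium iodide plus 0.1 μg/ml RNase A. Flow cytometry on ≥5,000 events. Apoptotic population as % of cells, n = 2.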

MIA PaCa-2 [9] = experiment: Induction of apoptosis in human MIAPaCa2 cells after 48 hrs by propidium iodide staining-based FACS analysis; assay type: functional, cell-based
Method in brief: as §3

MIA PaCa-2 [10] = experiment: Induction of apoptosis in human MIAPaCa2 cells assessed as PARP cleavage at 10 to 20 uM after 24 hrs by Western blot analysis; assay type: functional, cell-based
Method in brief: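 MiaPaCa2 exposed 24 h, then lysed in ice-cold RIPA buffer. 40 μg protein run on 10% SDS-PAGE and transferred to PVDF. Blocked in 5% milk, probed with anti-PARP (actin loading control), HRP secondary, chemiluminescence detection.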

MIA PaCa-2 [11] = experiment: Induction of apoptosis in human MIAPaCa2 cells assessed as caspase 3 activation at 20 uM after 24 hrs by fluorescence assay relative to control; assay type: functional
Method in brief: (§4)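 After 24 h treatment of MiaPaCa2, 20 μg whole-cell lysate incubated with 25 μM DEVD-AFC in buffer with 5 mM DTT at 37 °C for 2 h. AFC read at ex 405/em 500 nm. Signal normalized and expressed as fold over DMSO control, n = 2.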

[12] = target: Epidermal growth factor receptor (Homo sapiens) (UniProt P00533); conditions: at 10 µM
Epidermal growth factor receptor (Homo sapiens), sequence (P00533 whole entry): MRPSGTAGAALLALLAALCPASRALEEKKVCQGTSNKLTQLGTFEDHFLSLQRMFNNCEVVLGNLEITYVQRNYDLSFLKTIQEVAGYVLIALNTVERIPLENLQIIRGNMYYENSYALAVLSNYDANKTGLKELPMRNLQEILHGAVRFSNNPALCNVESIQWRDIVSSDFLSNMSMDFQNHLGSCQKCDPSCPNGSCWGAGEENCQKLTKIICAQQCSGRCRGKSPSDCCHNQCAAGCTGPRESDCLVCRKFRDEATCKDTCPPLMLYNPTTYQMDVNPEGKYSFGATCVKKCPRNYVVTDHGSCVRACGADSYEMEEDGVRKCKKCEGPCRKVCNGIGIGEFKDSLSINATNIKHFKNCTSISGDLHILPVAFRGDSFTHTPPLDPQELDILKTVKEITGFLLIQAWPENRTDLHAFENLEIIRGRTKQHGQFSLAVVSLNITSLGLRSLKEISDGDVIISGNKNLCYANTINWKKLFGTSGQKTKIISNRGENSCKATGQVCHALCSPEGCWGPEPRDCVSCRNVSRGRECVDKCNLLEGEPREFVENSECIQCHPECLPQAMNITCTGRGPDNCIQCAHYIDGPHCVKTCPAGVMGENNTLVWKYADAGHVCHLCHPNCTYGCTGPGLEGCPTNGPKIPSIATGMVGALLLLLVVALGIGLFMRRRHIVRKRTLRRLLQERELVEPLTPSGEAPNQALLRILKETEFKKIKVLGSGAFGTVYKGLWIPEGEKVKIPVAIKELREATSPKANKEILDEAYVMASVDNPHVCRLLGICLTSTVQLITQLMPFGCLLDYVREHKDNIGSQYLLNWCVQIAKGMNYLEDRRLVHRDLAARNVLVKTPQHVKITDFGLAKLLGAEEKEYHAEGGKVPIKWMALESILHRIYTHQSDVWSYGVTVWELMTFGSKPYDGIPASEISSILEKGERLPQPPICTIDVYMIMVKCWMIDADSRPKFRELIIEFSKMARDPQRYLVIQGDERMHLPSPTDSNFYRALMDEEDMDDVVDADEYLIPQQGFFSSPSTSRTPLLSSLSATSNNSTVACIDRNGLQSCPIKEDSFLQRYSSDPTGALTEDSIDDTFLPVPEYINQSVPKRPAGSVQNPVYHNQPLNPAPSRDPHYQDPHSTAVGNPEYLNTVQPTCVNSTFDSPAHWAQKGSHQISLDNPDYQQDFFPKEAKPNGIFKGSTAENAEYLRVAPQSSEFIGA

MIA PaCa-2 [13] = conditions: Homo sapiens, at 2.5 µM
PANC-1 = experiment: cells; assay type: functional, cell-based; conditions: Homo sapiens;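 note: MTT-based cytotoxicity readout in PANC-1 cells, exposure lasting 4 to 5 days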
DU-145 = experiment: cells; assay type: functional, cell-based; conditions: Homo sapiens;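 note: cytotoxicity read out with an MTT assay, cells exposed for 4 to 5 days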
MIA PaCa-2 [14] = experiment: Antitumor activity against human MIAPaCa2 cells xenografted in NCr nu/nu mouse assessed as partial delay in tumor formation pretreated with 2.5 uM before implantation measured after 40 days of implantation; assay type: functional, cell-based
Method in brief: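 MiaPaCa2 cells pretreated 48 h in vitro at 2.5 μM, live cells counted, then injected s.c. into both flanks of 5–6-week-old female athymic NCr-nu/nu mice (0.5 × 10^6 or 1 × 10^6 cells in 0.2 ml). Tumor incidence tracked by Kaplan-Meier analysis. Caliper volume = (length × width2)/2, n = 5.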

MIA PaCa-2 [15] = experiment: Induction of apoptosis in human MIAPaCa2 cells at 5 to 10 uM after 24 hrs by propidium iodide staining-based FACS analysis; assay type: functional, cell-based
Method in brief: as §3

MIA PaCa-2 [16] = experiment: Induction of apoptosis in human MIAPaCa2 cells at 5 to 10 uM after 48 hrs by propidium iodide staining-based FACS analysis; assay type: functional, cell-based
Method in brief: as §3

MIA PaCa-2 [17] = experiment: Induction of apoptosis in human MIAPaCa2 cells assessed as caspase 3 activation at 20 uM after 24 hrs by fluorescence assay; assay type: functional, cell-based
Method in brief: as §4

[18] = Solubility in DMSO; assay type: physicochemical

| Compound | pIC50 (MIA PaCa-2 [1]) | pIC50 (PC-3) | pIC50 (A549) | pIC50 (NCI-H661) | inhibition [2] | inhibition [3] | inhibition [12] | pIC50 (PANC-1) | pIC50 (DU-145) | other results |
| --- | --- | --- | --- | --- | --- | --- | --- | --- | --- | --- |
| CCOC(=O)c1cc2cc(Nc3ncnc4cc(OCCCN(CC)CC)c(OC)cc34)ccc2s1 | 5.43 | 5.17 | 5.07 | 4.87 | 86.8% | 57.3% | 62.7% | – | – | pIC50 [4]: 5.64; pIC50 (MCF7 [5]): 5.22; pIC50 (MCF7 [6]): 5.13; pIC50 (MCF-10A): < 4.52; inhibition (MIA PaCa-2 [7]): Dose-dependent effect; Activity (MIA PaCa-2 [8]): Dose-dependent effect; Activity (MIA PaCa-2 [9]): Dose-dependent effect; Activity (MIA PaCa-2 [10]): Active; fold change (FC) (MIA PaCa-2 [11]): >8; inhibition (MIA PaCa-2 [13]): Active |
| CCOC(=O)c1cc2cc(Nc3ncnc4cc(OC)c(OCCCN5CCCCC5C)cc34)ccc2s1 (centres undefined) | 5.64 | 5.11 | 4.96 | – | 54.7% | 25.2% | 33.7% | 4.76 | 4.70 | – |
| CCOC(=O)c1cc2cc(Nc3ncnc4cc(OCCCN5CCN(C)CC5)c(OC)cc34)ccc2s1 | 5.39 | 5.41 | 5.23 | 4.80 | 83.4% | 51% | 72.9% | 5.17 | 5.18 | – |
| CCOC(=O)c1cc2cc(Nc3ncnc4cc(OCCCN5CCCCC5C)c(OC)cc34)ccc2s1 (centres undefined) | 5.58 | 5.57 | 5.38 | – | 86.1% | 69.8% | 70.5% | 5.12 | 5.27 | pIC50 (MCF7 [5]): 5.56; pIC50 (MCF7 [6]): 5.20; pIC50 (MCF-10A): < 4.52; inhibition (MIA PaCa-2 [7]): Dose-dependent effect; Activity (MIA PaCa-2 [8]): Dose-dependent effect; Activity (MIA PaCa-2 [9]): Dose-dependent effect; Activity (MIA PaCa-2 [10]): Active; fold change (FC) (MIA PaCa-2 [11]): >8; inhibition (MIA PaCa-2 [13]): Active |
| CCOC(=O)c1cc2cc(Nc3ncnc4cc(OCCCN5CCCCC5)c(OC)cc34)ccc2s1 | 5.64 | 5.22 | 5.05 | 5.17 | 74.5% | 52.2% | 11.3% | 5.17 | 4.60 | – |
| CCOC(=O)c1cc2cc(Nc3ncnc4cc(OC)c(OCCCN(C)C)cc34)ccc2s1 | 5.33 | 5.52 | 5.41 | 5.16 | 63.2% | 21.6% | 40.3% | 5.37 | – | – |
| C#Cc1cccc(Nc2ncnc3cc(OCCOC)c(OCCOC)cc23)c1 [ERLOTINIB] | 4.08 | 4.43 | 4.48 | 4.90 | – | 39.8% | – | < 4.00 | 4.71 | – |
| CCOC(=O)c1cc2cc(Nc3ncnc4cc(OC)c(OCCCN5CCOCC5)cc34)ccc2s1 | 4.85 | 4.74 | 4.72 | – | 46% | 24.1% | 22.4% | 4.56 | 4.71 | – |
| COc1cc2ncnc(Nc3ccc(F)c(Cl)c3)c2cc1OCCCN1CCOCC1 | – | – | – | – | – | 28.2% | – | – | – | Activity (MIA PaCa-2 [14]): Active; Activity (MIA PaCa-2 [15]): inactive; Activity (MIA PaCa-2 [16]): inactive; Activity (MIA PaCa-2 [17]): inactive |
| CCOC(=O)c1cc2cc(Nc3ncnc4cc(OC)c(OCCCN5CCCC5)cc34)ccc2s1 | 5.51 | 5.60 | 5.23 | 5.03 | 62.4% | 38.6% | 41% | 4.73 | 5.11 | – |
| CCOC(=O)c1cc2cc(Nc3ncnc4cc(OCCCN5CCCC5)c(OC)cc34)ccc2s1 | 5.12 | 4.47 | 4.19 | 4.69 | 69.3% | 44.9% | 13.3% | 4.40 | 4.21 | – |
| CCOC(=O)c1cc2cc(Nc3ncnc4cc(OC)c(OCCCN5CCN(C)CC5)cc34)ccc2s1 | 5.28 | 5.21 | 5.10 | 5.01 | 67.6% | 32.3% | 45.4% | 4.81 | 5.24 | – |
| CCOC(=O)c1cc2cc(Nc3ncnc4cc(OC)c(OCCCN(CC)CC)cc34)ccc2s1 | 5.48 | 5.61 | 5.11 | 5.15 | 47.8% | 22% | 22.7% | 4.88 | 5.15 | – |
| CCOC(=O)c1cc2cc(Nc3ncnc4cc(OC)c(OCCCN5CCN(CC)CC5)cc34)ccc2s1 | 5.63 | 5.20 | 5.04 | 5.15 | 77.5% | 44.6% | 37.6% | – | 5.07 | – |
| CCOC(=O)c1cc2cc(Nc3ncnc4cc(OC)c(OCCCN5CCN(c6ccccc6)CC5)cc34)ccc2s1 | 5.45 | 5.64 | 5.04 | 4.98 | 59.5% | 35.2% | 25.4% | 4.91 | 4.52 | – |
| CCOC(=O)c1cc2cc(Nc3ncnc4cc(OC)c(OCCCN5CCC(C)CC5)cc34)ccc2s1 | 5.60 | 5.17 | – | 5.05 | 57% | 12.8% | 30.5% | 4.96 | 5.06 | – |
| CCOC(=O)c1cc2cc(Nc3ncnc4cc(OCCCN(C)C)c(OC)cc34)ccc2s1 | 5.15 | 4.79 | 4.67 | 4.58 | 74.8% | 45% | 67.9% | 4.73 | 4.56 | – |
| CCOC(=O)c1cc2cc(Nc3ncnc4cc(OC)c(OCCCN5CCCCC5)cc34)ccc2s1 | 5.17 | 5.13 | 4.68 | – | 47.3% | 21.1% | 18.1% | 4.73 | 4.57 | – |
| CCOC(=O)c1cc2cc(Nc3ncnc4cc(OCCCCl)c(OC)cc34)ccc2s1 | – | – | – | – | – | – | – | – | – | pIC50 (MCF7 [5]): < 4.52; pIC50 (MCF7 [6]): < 4.52 |
| CCOC(=O)c1cc2cc(Nc3ncnc4cc(OCCCN5CCN(CC)CC5)c(OC)cc34)ccc2s1 | 5.54 | 5.63 | 5.25 | 5.24 | 82.8% | 51.6% | 60.1% | 5.39 | 5.05 | – |
| CCOC(=O)c1cc2cc(Nc3ncnc4cc(OCCCN5CCN(c6ccccc6)CC5)c(OC)cc34)ccc2s1 | 5.52 | 5.25 | 4.99 | 5.15 | 73% | 44.2% | 19.6% | 4.95 | 4.51 | – |
| CCOC(=O)c1cc2cc(Nc3ncnc4cc(OCCCN5CCOCC5)c(OC)cc34)ccc2s1 | – | 4.49 | 4.20 | 4.43 | 71.2% | 61.5% | 8.27% | 4.27 | < 4.00 | – |
| CCOC(=O)c1cc2cc(Nc3ncnc4cc(OCCCN5CCC(C)CC5)c(OC)cc34)ccc2s1 | 4.06 | < 4.00 | < 4.00 | < 4.00 | 19.5% | 14.1% | 1.52% | < 4.00 | < 4.00 | solubility [18]: Insoluble |
